Among the data in ChEMBL document CHEMBL1131093, “ATP-Citrate lyase as a target for hypolipidemic intervention. 2. Synthesis and evaluation of (3R,5S)-omega-substituted-3-carboxy-3, 5-dihydroxyalkanoic acids and their gamma-lactone prodrugs as inhibitors of the enzyme in vitro and in vivo” (J Med Chem, 1998) are Control and Reduction values, retold here.

Experiment [1] deals with HepG2. Description: Inhibition of cholesterol synthesis in HepG2 cells was measured at 300 uM concentration. Also on record: scale not given: the % may be the effect or the level left. It is filed as functional, Homo sapiens. In a few lines: (§1)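 Compounds were applied to HepG2 cells as their γ-lactone prodrugs. De novo cholesterol synthesis, fatty acid synthesis and cellular ATP levels were each expressed as % of control. Significance was marked at p < 0.001.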

For experiment [2], the system named is HepG2. Description: Inhibition of cholesterol synthesis in HepG2 cells was measured at 1000 uM concentration. It is filed as functional, Homo sapiens. Also on record: scale not given: the % may be the effect or the level left. The gist of the method:
as §1

Experiment [3] deals with HepG2. Description: Inhibition of ATP levels in HepG2 cells was measured at 1000 uM concentration. It is filed as functional, Homo sapiens. The arrangement: scale not given: the % may be the effect or the level left. The gist of the method:
as §1

In experiment [4] the test system is HepG2. Description: Inhibition of ATP levels in HepG2 cells was measured at 300 uM concentration. Also on record: scale not given: the % may be the effect or the level left. It is filed as functional, Homo sapiens. The gist of the method:
as §1

Experiment [5] relates to HepG2. The experiment in a line: Inhibition of fatty acid synthesis in HepG2 cells was measured at 300 uM concentration. It is filed as functional, Homo sapiens. The arrangement: scale not given: the % may be the effect or the level left. In a few lines: as §1
Experiment [6] deals with HepG2. Description: Inhibition of fatty acid synthesis in HepG2 cells was measured at 1000 uM concentration. It is filed as functional, Homo sapiens. The arrangement: scale not given: the % may be the effect or the level left. In a few lines: as §1
For experiment [7], the system named is HepG2. The experiment in a line: Inhibition of fatty acid synthesis in HepG2 cells was measured at 100 uM concentration. The arrangement: scale not given: the % may be the effect or the level left.
In experiment [8] the test system is HepG2. Description: Inhibition of cholesterol synthesis in HepG2 cells was measured at 100 uM concentration. Also on record: scale not given: the % may be the effect or the level left.
In experiment [9] the test system is HepG2. The experiment in a line: Inhibition of fatty acid synthesis in HepG2 cells was measured at 3 uM concentration. The arrangement: scale not given: the % may be the effect or the level left. It is filed as functional, Homo sapiens. The gist of the method: as §1
For experiment [10], the system named is Rattus norvegicus. Description: % Reduction of plasma triglyceride in the rat was measured at dose 75 mg/kg/d. It is filed as functional. The gist of the method: (§2)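 Male Sprague-Dawley rats were kept on a reverse 12 h light/12 h dark cycle with free access to RM1 powdered diet and water. Compound was given orally by gavage as two doses 24 h apart. Blood was drawn mid dark cycle, 4 h after the second dose, into EDTA. Plasma was separated at 1500g for 15 min. Triglyceride was measured enzymatically (GPO-PAP) and reported as % reduction from control.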

Experiment [11] concerns HepG2. The experiment in a line: Inhibition of ATP levels in HepG2 cells was measured at 3 uM concentration. The arrangement: scale not given: the % may be the effect or the level left. It is filed as functional, Homo sapiens. The gist of the method:
as §1

Experiment [12] has as its system HepG2. Description: Inhibition of cholesterol synthesis in HepG2 cells was measured at 3 uM concentration. It is filed as functional, Homo sapiens. Also on record: scale not given: the % may be the effect or the level left. In a few lines:
as §1

Experiment [13] deals with HepG2. Description: Inhibition of fatty acid synthesis in HepG2 cells was measured at 10 uM concentration. It is filed as functional, Homo sapiens. Also on record: scale not given: the % may be the effect or the level left. The gist of the method: as §1
The subject of experiment [14] is HepG2. The experiment in a line: Inhibition of ATP levels in HepG2 cells was measured at 28.2 uM concentration. It is filed as functional, Homo sapiens. Also on record: scale not given: the % may be the effect or the level left.
For experiment [15], the system named is Rattus norvegicus. The experiment in a line: % Reduction of plasma triglyceride in the rat was measured at dose 37.5 mg/kg/d. It is filed as functional. The gist of the method: as §2
Experiment [16] deals with HepG2. Description: Inhibition of ATP levels in HepG2 cells was measured at 10 uM concentration. The arrangement: scale not given: the % may be the effect or the level left. It is filed as functional, Homo sapiens. In a few lines:
as §1

Experiment [17] relates to HepG2. The experiment in a line: Inhibition of cholesterol synthesis in HepG2 cells was measured at 10 uM concentration. It is filed as functional, Homo sapiens. The arrangement: scale not given: the % may be the effect or the level left. The gist of the method: as §1

Where “and” joins values, the source holds several entries; their conditions need not be identical. Equal entries are not always repeated.

As for `O=C(O)C[C@@](O)(C(=O)O)[C@H](O)C(=O)O`, the Control is on record as 40% in experiment [1]; 15% in experiment [2]; 104% in experiment [3]; 103% in [4]; 79% in experiment [5]; 57% in [6]. Further, the Control was 87% in experiment [7] and 110% in experiment [8].
For `Cc1cn(-c2cc(Cl)ccc2CCCCCC[C@@H]2C[C@](O)(CC(=O)O)C(=O)O2)cc1C`, the Control in experiment [9] was 102%; in experiment [11], 98%; in [12] it was 104%; in experiment [13], 75% and 89%; in experiment [14], 96%; in [16], 96% and 101%. Besides, the Control in experiment [17] came to 82%. In addition, the Reduction in experiment [10] came out at 20%; in experiment [15] it was 10%.
